In PubChem BioAssay one finds GFP response vs DMSO, GFP response relative to DMSO and GFP response, % of DMSO data, which are given here for 13 compounds.

Calls of active or inactive are those of the source.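 How the source made its calls, unless noted: active means GFP response above 150% of the DMSO level; inconclusive means fewer than 70 events counted for a yeast strain; inactive means the rest.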

The nature of assay [1]: hit retest on RPL19A-GFP reporter strain – cell-based, S. cerevisiae, flow cytometry, cherry picks, mother/daughter gates, confirmation (AID 2270;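 active means GFP response below 50% of the DMSO control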). Conditions: 3 h, at 10 µM, stronger effect = lower value, 100 = same GFP as DMSO wells. In general terms: In flow cytometry, cells or beads pass a laser one at a time.
The nature of assay [2]: yeast TOR pathway reporter LAP4-GFP change – cell-based, cherry picks, flow cytometry, mother/daughter gates, confirmation (AID 2271;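 active means GFP response above 150% of the DMSO control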;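 further: ratio of sample to DMSO plate mean so 100% equals DMSO level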). As to conditions: S. cerevisiae LAP4-GFP strain, 3 h, at 10 µM, stronger effect = higher value, 100 means same as DMSO control. In a few lines: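 Test system: GFP-fusion yeast strain / Amount: 0.2 OD600 cells / Buffer or medium: SC medium / Dosing: 10 µM single dose / Incubation: compound exposure 3 h at 30 °C, end-over-end rotation / Detection: HT flow cytometry, GFP fluorescence channel / Evaluation: median GFP fluorescence as percent of plate-mean DMSO wells / Control set: DMSO-only negative wells, rapamycin 400 ng/mL positive wells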

Assay [3] can be described thus: TOR pathway reporter MEP2-GFP, retest of hits – S. cerevisiae, flow cytometry GFP, cherry picks, confirmation (AID 2272;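 active means GFP response above 150% of the DMSO control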;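 further: ratio of well signal to plate DMSO mean so 100% equals DMSO level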). As to conditions: S. cerevisiae MEP2-GFP strain, 3 h, at 10 µM, stronger effect = higher value.
The nature of assay [4]: yeast AGP1-GFP fluorescence change, single-dose – cell-based, flow cytometry, S. cerevisiae, cherry picks, confirmation (AID 2273).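 Further: median GFP channel fluorescence over the whole cell population gate.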 Conditions: S. cerevisiae AGP1-GFP strain, 3 h, at 10 µM.
The nature of assay [5]: TOR pathway CIT2 reporter hit retest – S. cerevisiae, GFP fusion, cherry picks, mother/daughter gates, confirmation (AID 2274). As to conditions: S. cerevisiae CIT2-GFP strain, flow cytometry, 3 h, at 10 µM, stronger effect = higher value.
Where [6] appears, read: measured here: daughter cell gate.
Setting [7] is: measured here: mother cell gate.
Where [8] appears, read: measured here: daughter cell gate response.
The mark [9] stands for this setting: measured here: mother cell gate response.

For the compound `Cc1ccc(Cl)cc1N1CCN(C(=O)CSc2ccsc2[N+](=O)[O-])CC1`, the GFP response vs DMSO was 98% (inactive) in assay [1], 97.4% in assay [1] (setting [6]), 97.8% in assay [1] (setting [7]) and 101% (inactive) in assay [3]. Also, the GFP response relative to DMSO is 97% (inactive) in assay [2], 95.9% in assay [2] (setting [8]) and 96.2% in assay [2] (setting [9]). Further, the GFP response, % of DMSO was 99.4% (inactive) in assay [4], 100% (inactive) in assay [5], 99.2% in assay [5] (setting [6]) and 99.3% in assay [5] (setting [7]).

As for `COc1cc(NC(=O)c2cccc(F)c2)ccc1NC(=O)c1cc2ccccc2o1`, the GFP response vs DMSO in assay [1] is 97.8% (inactive); in assay [1] (setting [6]), 98.3%; in assay [1] (setting [7]), 97.6%; in assay [3], 102% (inactive). Besides, the values for the GFP response relative to DMSO in assay [2], in assay [2] (setting [8]) and in assay [2] (setting [9]) were 98.8% (inactive), 99.3% and 97.5%, respectively. In addition, the GFP response, % of DMSO was 101% (inactive) in assay [4], 97.8% (inactive) in assay [5], 98.3% in assay [5] (setting [6]) and 95.6% in assay [5] (setting [7]).

`CCCCC(=O)NNC(=S)NC(=O)c1ccc(C)cc1`: the GFP response vs DMSO is 116% (inactive) in assay [1], 111% in assay [1] (setting [6]), 111% in assay [1] (setting [7]) and 134% (inactive) in assay [3]. Also, the GFP response relative to DMSO was 249% (active) in assay [2], 204% in assay [2] (setting [8]) and 233% in assay [2] (setting [9]). The GFP response, % of DMSO in assay [4] is 100% (inactive); in assay [5] it was 119% (inactive); in assay [5] (setting [6]), 114%; in assay [5] (setting [7]), 110%.

Regarding `O=S(=O)(c1ccc(Oc2ccccc2)cc1)N1CCOCC1`, the GFP response vs DMSO in assay [1] was 98.2% (inactive); in assay [1] (setting [6]), 98.4%; in assay [1] (setting [7]), 98.2%; in assay [3], 100% (inactive). Also, the GFP response relative to DMSO in assay [2] is 96.2% (inactive); in assay [2] (setting [8]) it was 95.6%; in assay [2] (setting [9]) it was 97.2%. In addition, the GFP response, % of DMSO in assay [4] is 94.1% (inactive); in assay [5] it was 93.9% (inactive); in assay [5] (setting [6]) it was 94.8%; in assay [5] (setting [7]) it was 94.4%.

In the case of `Cc1occc1-c1nnc(-c2cc([N+](=O)[O-])cc([N+](=O)[O-])c2)o1`, the GFP response vs DMSO is 88.1% (inactive) in assay [1], 82.8% in assay [1] (setting [6]), 85.9% in assay [1] (setting [7]) and 123% (inactive) in assay [3]. Besides, the figures for the GFP response relative to DMSO in assay [2], in assay [2] (setting [8]) and in assay [2] (setting [9]) were 142% (inactive), 126% and 149%, respectively. In addition, the GFP response, % of DMSO in assay [4] was 135% (inactive); in assay [5], 87.2% (inactive); in assay [5] (setting [6]), 85.7%; in assay [5] (setting [7]), 81.8%.

With `Cc1ccc(C)c(Cn2ncc3ccccc32)c1`, the GFP response vs DMSO in assay [1] is 95.8% (inactive); in assay [1] (setting [6]) it was 98.1%; in assay [1] (setting [7]), 95.4%; in assay [3] it was 106% (inactive). Besides, the GFP response relative to DMSO in assay [2] is 100% (inactive); in assay [2] (setting [8]) it was 97.5%; in assay [2] (setting [9]), 104%. Moreover, the GFP response, % of DMSO in assay [4] was 90.7% (inactive); in assay [5], 94.4% (inactive); in assay [5] (setting [6]) it was 95.8%; in assay [5] (setting [7]), 92.6%.

For `CCc1nnc(NC(=O)c2ccc(S(=O)(=O)N3CCCC(C)C3)cc2)o1` (stereo not drawn), the GFP response vs DMSO in assay [1] is 101% (inactive); in assay [1] (setting [6]), 99.1%; in assay [1] (setting [7]), 98.5%; in assay [3], 101% (inactive). The GFP response relative to DMSO is 98.2% (inactive) in assay [2], 97.5% in assay [2] (setting [8]) and 100% in assay [2] (setting [9]). The GFP response, % of DMSO in assay [4] is 105% (inactive); in assay [5], 102% (inactive); in assay [5] (setting [6]) it was 105%; in assay [5] (setting [7]), 99.3%.

For `Cc1cccn2c(=O)c(/C=C(\C#N)C(=O)NC3CCS(=O)(=O)C3)c(N3CCC(C)CC3)nc12` (stereo not drawn), the GFP response vs DMSO in assay [1] is 102% (inactive); in assay [1] (setting [6]) it was 101%; in assay [1] (setting [7]) it was 102%; in assay [3] it was 102% (inactive). Further, the GFP response relative to DMSO in assay [2] is 96.2% (inactive); in assay [2] (setting [8]) it was 97.2%; in assay [2] (setting [9]), 95.2%. Also, the GFP response, % of DMSO in assay [4] is 101% (inactive); in assay [5], 107% (inactive); in assay [5] (setting [6]) it was 99.7%; in assay [5] (setting [7]), 109%.

`CCOC(=O)Cc1csc(NC(=O)c2sc3nc4ccc(CC)cc4cc3c2N)n1`: the GFP response vs DMSO in assay [1] was 98.9% (inactive); in assay [1] (setting [6]), 99.5%; in assay [1] (setting [7]), 99.4%; in assay [3], 108% (inactive). For the same compound, the figures for the GFP response relative to DMSO in assay [2], in assay [2] (setting [8]) and in assay [2] (setting [9]) were 95.3% (inactive), 94.4% and 97.4%, respectively. The GFP response, % of DMSO in assay [4] was 107% (inactive); in assay [5], 98.6% (inactive); in assay [5] (setting [6]), 99.3%; in assay [5] (setting [7]) it was 99.3%.

As to `COc1ccc(-c2sc(C(=O)c3ccc(Cl)cc3Cl)cc2CC(=O)O)cc1`, the GFP response vs DMSO in assay [1] is 96% (inactive); in assay [1] (setting [6]), 95.9%; in assay [1] (setting [7]), 95.8%; in assay [3], 122% (inactive). The GFP response relative to DMSO in assay [2] is 130% (inactive); in assay [2] (setting [8]), 127%; in assay [2] (setting [9]), 131%. The GFP response, % of DMSO was 101% (inactive) in assay [4], 104% (inactive) in assay [5], 105% in assay [5] (setting [6]) and 104% in assay [5] (setting [7]).

`Cc1ccc(/C=C/C(=O)N2CC(C)CC(C)C2)o1` (stereo not drawn): the GFP response vs DMSO in assay [1] was 103% (inactive); in assay [1] (setting [6]), 105%; in assay [1] (setting [7]), 101%; in assay [3] it was 116% (inactive). Moreover, the GFP response relative to DMSO in assay [2] is 111% (inactive); in assay [2] (setting [8]), 107%; in assay [2] (setting [9]), 113%. Also, the GFP response, % of DMSO in assay [4] was 105% (inactive); in assay [5] it was 106% (inactive); in assay [5] (setting [6]) it was 103%; in assay [5] (setting [7]), 105%.

Take `Cc1ccc(N2CCN(C(=O)c3ccccc3Br)CC2)c(C)c1`: the GFP response vs DMSO in assay [1] is 100% (inactive); in assay [1] (setting [6]), 97.6%; in assay [1] (setting [7]) it was 101%; in assay [3], 98.3% (inactive). For the same compound, the values for the GFP response relative to DMSO in assay [2], in assay [2] (setting [8]) and in assay [2] (setting [9]) were 95.4% (inactive), 92.8% and 96.1%, respectively. Also, the GFP response, % of DMSO in assay [4] is 92.1% (inactive); in assay [5], 96.9% (inactive); in assay [5] (setting [6]), 97.2%; in assay [5] (setting [7]) it was 96.1%.

Take `CCOC(=O)c1ccccc1NC(=O)c1c(O)c2ccccc2n(CC)c1=O`: the GFP response vs DMSO in assay [1] is 95.6% (inactive); in assay [1] (setting [6]) it was 96.9%; in assay [1] (setting [7]), 96.2%; in assay [3], 102% (inactive). The GFP response relative to DMSO is 101% (inactive) in assay [2], 102% in assay [2] (setting [8]) and 98.3% in assay [2] (setting [9]). For the same compound, the GFP response, % of DMSO in assay [4] is 93.7% (inactive); in assay [5] it was 98.3% (inactive); in assay [5] (setting [6]), 99.1%; in assay [5] (setting [7]), 97.3%.
